Test results published in PMC7315572 (ACS Omega, 2020).

What was measured:
[1] = tested on: K562 human myelogenous leukemia cells; test: MTS cell viability assay in K562 cells; type: cell-based; conditions: 72 h
Method in brief: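 K562 cells were grown in IMDM with 10% FBS and 5% penicillin/streptomycin at 37 °C in 5% CO2. They were seeded at 2000 cells/well, left overnight, then given fresh medium containing the test compound for 72 h. MTS was added for 2 h, with absorbance read at 490 nm against a 690 nm reference. % cell death = (control − sample)/control × 100. IC50 came from dose-response curves, using triplicates from a single experiment ± SEM.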

[2] = tested on: erythroid cells; conditions: cited from earlier work
[3] = tested on: γ-globin mRNA expression in the K562 human myelogenous leukemia cell line; test: γ-globin mRNA expression in K562 cells by RT-qPCR; type: cell-based; conditions: K562, concentration not printed (at or near LSD1 IC50)
[4] = tested on: γ-globin mRNA expression in human CD34+ erythroid progenitor cells; test: γ-globin mRNA expression in CD34+ erythroid progenitor cells by RT-qPCR; type: cell-based
[5] = tested on: β-globin mRNA expression in human CD34+ erythroid progenitor cells; test: β-globin mRNA expression in CD34+ erythroid progenitor cells by RT-qPCR; type: cell-based; conditions: for Fold increase in β-globin mRNA: concentration not given
[6] = tested on: Townes SS mice; test: HbF induction in Townes SS mice; type: in vivo, mouse; conditions: 10 mg/kg, 2 weeks of treatment
Method in brief: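 Townes SS mice were dosed at 10 mg/kg for 2 weeks (route not specified). F-cells and F-reticulocytes were counted by flow cytometry on 5–10 μL of tail-vein blood. γ-Globin was measured by HPLC against each animal's pretreatment baseline. Each value is the mean of three animals + SEM.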

[7] = biological target: recombinant LSD1/CoREST (Homo sapiens, UniProt O60341); conditions: IC50 ND; cited from earlier work
[8] = tested on: spermine oxidase (SMOX); conditions: cited from earlier work

N[C@@H]1C[C@H]1c1ccccc1 (racemic) [Tranylcypromine, tranylcypromine]
Cytotoxicity in K562 cells (in words) [1]: minimal cytotoxicity | Induction of HbF in erythroid cells (in words) [2]: dose-dependent induction

NC(=O)NO [HU, hydroxyurea]
Fold increase in γ-globin mRNA expression [3]: 2.3 fold | Increase in γ-globin mRNA (in words, compared with K562) [4]: analogous to levels observed in the K562 line | Fold increase in β-globin mRNA [5]: no effect

c1ccc([C@@H]2C[C@H]2NC2CCNCC2)cc1 [compound 2]
Effect on β-globin mRNA levels (in words) ([5]; both 20 and 50 nM): marked decrease

Nc1n[nH]c(NCc2ccccc2Oc2ccc(-c3ccccc3)cc2)n1 [compound 8]
Increase in HbF-containing erythrocytes (F-cells) ([6]; Townes SS mice, flow cytometry): significant increases | Increase in γ-globin (HbF content) by HPLC relative to baseline/pretreatment ([6]; Townes mouse): 87% | LSD1 % inhibition at 10 μM [7]: ND (50.0% inhibition at 10 μM)[52] | Inhibition of spermine oxidase (SMOX) (in words) [8]: inhibit

Hemin
Fold increase in γ-globin mRNA expression [3]: 2.4 fold | Increase in γ-globin mRNA (in words, compared with K562) [4]: analogous to levels observed in the K562 line | Fold increase in β-globin mRNA [5]: 1.4 fold
